Screening results from PubChem BioAssay.
Compounds with a hit are over-represented: about 1.3% of the library has one in this group of screens.
aDG glyco up: alpha-DG glycosylation activation. Pro5-aDG cells, alpha-DG glycosylation AlphaScreen (IIH6); 0% Pro5, 100% B10-LARGE cell signal. activation, % at 10 µM. 360,000 compounds, 0.22% hits;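 active = activation of at least 8% versus controls, or a plate z-score of at least 8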;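 note: Pro5 are CHO cells carrying HIG-tagged alpha-DG that lacks glycosylation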
DDE Tn7 FP inh: inhibitors of Tn7 peptide binding to human fibrin DD(E); FP displacement of FITC-Tn7 peptide from fibrin DD(E); 0% = median of compound wells per plate; P02675; AID 720508; 370,000 compounds, 0.13% hits; inhibition, % at 8.3 µM;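 active = inhibition above the mean of compounds falling within the control limits plus 3 SD of them, cut at about 14% in these data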;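 note: 0% = plate median of compound wells and 100% = 10 µM Aha-Tn7 peptide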
Target sequence (P02675 whole entry, looked up): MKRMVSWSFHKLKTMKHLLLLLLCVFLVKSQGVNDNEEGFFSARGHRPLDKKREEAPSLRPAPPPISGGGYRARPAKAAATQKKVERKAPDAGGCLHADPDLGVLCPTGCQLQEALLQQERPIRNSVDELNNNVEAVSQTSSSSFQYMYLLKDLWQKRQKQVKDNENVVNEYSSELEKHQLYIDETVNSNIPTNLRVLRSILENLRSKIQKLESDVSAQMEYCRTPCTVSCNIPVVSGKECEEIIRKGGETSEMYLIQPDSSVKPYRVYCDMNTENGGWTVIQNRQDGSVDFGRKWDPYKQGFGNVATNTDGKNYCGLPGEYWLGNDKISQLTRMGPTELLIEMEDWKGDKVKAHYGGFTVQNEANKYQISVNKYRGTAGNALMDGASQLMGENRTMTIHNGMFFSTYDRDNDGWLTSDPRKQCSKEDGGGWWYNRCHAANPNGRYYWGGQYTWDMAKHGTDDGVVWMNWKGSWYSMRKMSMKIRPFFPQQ
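Test system – human fibrin DD(E) · Times – 10 min preincubation, 3 h with tracer, room temperature · Detection – fluorescence polarization of the labelled Tn7 tracer · Measure – percent inhibition normalized to high-control wells · Benchmarks – high control wells with 10 µM unlabelled Aha-Tn7 peptide (full inhibition) · Repeats – singlicate testing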
NRP1-CendR mod: NRP-1/CendR interaction modulation. O14786. FAM-RPARPAR peptide binding to NRP-1, fluorescence polarization. inhibition, % at 25 µM. 360,000 compounds, 0.85% hits. AID 602438;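 active = inhibition or corrected inhibition above about 18%, plus a signal ratio from 0.5 to 1.5, limit read from the data, passing the limit was not always enough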
Tn6 DDE FP: inhibitors of Tn6 peptide binding to human fibrin DD(E). AID 720509. 370,000 compounds, 0.21% hits. inhibition, % at 8.3 µM. P02675. Fibrin DD(E) TRITC-Tn6 fluorescence polarization displacement;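 active = inhibition above a per-campaign cutoff: mean of compounds within control limits plus 3 SD, cut at about 15% in these data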;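 note: 0% = median of all compound wells on the plate and 100% = blocking peptide control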
DDE Tn6 FP ctr: counter-screen for inhibitors of Tn6 peptide binding to fibrin DD(E). inhibition, % at 8.3 µM. TRITC-Tn6 fluorescence polarization displacement; 0% = median of compound wells, not DMSO. 680 compounds, 2% hits. AID 720621. shares compounds with Tn6 DDE FP;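 active = inhibition above the mean of test compounds lying between the control limits plus 3 SD of those, cut at about 14% in these data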;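 note: 0% = median of compound wells and 100% = wells with Aha-Tn7 blocking peptide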
Tn6 DDE conf: confirmation of inhibitors of Tn6 binding to human fibrin DD(E). shares compounds with Tn6 DDE FP. FP displacement of TRITC-Tn6 peptide from DD(E); 0% = per-plate median of test wells. inhibition, % at 8.3 µM. 680 compounds, 10% hits;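 active = inhibition above the mean of compounds lying within the control limits plus 3 SD, cut at about 16% in these data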;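 note: 100% = high control wells holding a competing inhibitor peptide at 10 µM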
Active calls of the source: *; / = no result given.

SMILES	aDG glyco up	DDE Tn7 FP inh	NRP1-CendR mod	Tn6 DDE FP	DDE Tn6 FP ctr	Tn6 DDE conf
O=C(COC(=O)C1CC1)Nc1ccc(OC(F)F)cc1	-0.1	5.5	46.0*	15.3*	-2.3	-5.3
O=C1c2ccccc2C(=O)c2c(O)c(O)cc(O)c21	-0.1	3.3	16.2	65.5*	7.2	88.4*
C=CCn1c(SCC(=O)O)nnc1-c1ccco1	/	4.0	/	7.3	/	/
CC(=O)Nc1nc2cc3c(cc2s1)OCO3	1.0	5.4	5.1	15.5*	3.8	3.9
COc1ccc(N)c2c1C(=O)c1ccccc1C2=O	-0.3	2.5	2.1	72.0*	4.2	57.6*
NC(=O)c1ccc(NC(=O)COC(=O)CC2CC3CCC2C3)cc1 (configuration not stated)	0.0	-5.7	-6.2	-1.8	/	/
O=C(CN1C(=O)c2ccccc2C1=O)Nc1cccc(Cl)c1	0.1	-2.2	-2.0	-3.4	/	/
Cc1ccc(S(=O)(=O)N2CN(Cc3ccco3)c3nc4ccccc4nc32)cc1	0.3	-12.3	-35.2	-6.3	/	/
CC(C)c1ccc(NC(=O)COC(=O)C2CCCCC2)cc1	0.0	-0.5	-4.3	1.0	/	/
O=C(Cn1[nH]c(=O)c2ccccc2c1=O)OCC(=O)c1ccccc1Cl	-0.1	6.0	-11.3	15.5*	0.4	-0.5
COc1ccc(S[C@]2(C(=O)N3CCN(c4ncccn4)CC3)CC(=O)N(P(=O)(OC)OC)[C@@H]2c2ccc(OC)cc2)cc1	/	-0.4	/	-1.6	/	/
S=C(Nc1ccc(Cl)cc1Cl)Nc1ccccc1Oc1ccccc1	0.0	/	3.1	/	/	/
c1ccc(-c2nc(-n3ccnc3)nc(-n3ccnc3)n2)cc1	-0.1	7.4	-10.5	15.4*	2.2	-2.6
Cc1cc(O)ccc1N=Cc1c(C(F)(F)F)[nH][nH]c1=O	-0.1	4.1	-1.9	76.9*	-5.4	-0.4
COc1ccc(CNC(=O)C2=C(C)C(=O)OC23CCC(C)CC3)cc1 (configuration not stated)	-0.1	-1.4	-6.6	2.8	/	/
C/C(O)=C/c1nc2ccccc2[nH]c1=O	-0.1	1.8	-1.0	4.1	/	/
CC1(C(=O)NS(=O)(=O)c2ccc(C#N)cc2)CCN1C(=O)CC1CCCCC1 (configuration not stated)	0.0	-7.4	12.2	-3.3	/	/
Cc1c(C(=O)NCc2ccco2)sc(=O)n1Cc1ccc(S(C)(=O)=O)cc1	-0.1	0.3	-11.0	3.1	/	/
CC1CCN(S(=O)(=O)c2ccc(C(=O)Nc3nnc(C4CC4)o3)cc2)CC1	0.1	1.6	-5.6	20.9*	-2.8	-4.2
C[C@@H]1CCCCO[C@@H](CN(C)Cc2ccc(C(=O)O)cc2)[C@@H](C)CN([C@H](C)CO)C(=O)c2cc(NS(C)(=O)=O)ccc2O1	/	2.5	/	-8.6	/	/
Cc1cccc(NC(=O)C(=O)NCC2CCCN2S(=O)(=O)c2ccccc2)c1 (configuration not stated)	0.3	1.0	-2.1	0.7	/	/
CC(=O)Nc1sc2c(c1-c1nc(-c3ccccc3)cs1)CCN(C(C)C)C2	/	-2.4	/	-6.6	/	/
CCCCCOCC1CC(C/C(C)=N/NC(N)=S)C(=O)O1 (configuration not stated)	3.0	10.2	-2.9	15.5*	-1.3	-11.3
O=C1/C(=C\c2cc([N+](=O)[O-])ccc2O)SC(=S)N1Cc1ccc(Cl)cc1	-0.2	-11.8	143.4	17.2*	-23.9	-1.3
Cc1sc2nc(COC(=O)CNC(=O)c3cc(F)ccc3F)[nH]c(=O)c2c1C	/	-8.5	/	-2.0	/	/
SMILES	aDG glyco up	DDE Tn7 FP inh	NRP1-CendR mod	Tn6 DDE FP	DDE Tn6 FP ctr	Tn6 DDE conf
Cc1cccc(-c2cc(N3CCCN(C)CC3)n3nccc3n2)c1	0.2	2.9	0.6	16.2*	-0.4	8.3
O=C(C1CCN(S(=O)(=O)c2ccccc2)CC1)N1CCN(c2ccccc2)CC1	-0.1	6.2	11.2	15.4*	-1.0	-1.2
CCC(C)c1ccccc1NC(=O)CN1CCN(C/C=C/c2ccccc2)CC1 (configuration not stated)	0.1	-3.6	2.1	15.8*	-5.2	-6.1
C#CCN1CC(COc2ccccc2)OCCS1(=O)=O (configuration not stated)	/	-9.0	/	-3.1	/	/
CCCS(=O)(=O)NC(=O)C1(C)CCN(C(=O)c2cccc(OC(F)(F)F)c2)C1 (configuration not stated)	0.2	4.2	0.1	15.3*	-7.7	-8.1
Cc1ccc(C)c(Cn2nnc3c(=O)[nH]c(C4CCN(S(=O)(=O)c5ccc(S(=O)(=O)NC6CC6)cc5)CC4)nc32)c1	0.0	-2.2	8.0	18.5*	6.3	6.4
CN(C)/C=C1\SC(=S)N(c2ccc(Br)cc2)C1=O	-0.1	7.3	-188.4	35.6*	4.1	31.6*
O=C(NCC(c1ccccc1)c1ccccc1)[C@H](Cc1ccccc1)NC1(C(=O)NC2CCCCC2)CCCC1	/	1.1	/	8.9	/	/
O=C1C(C=NCCCN2CCOCC2)=C(O)c2ccccc21	-0.2	3.3	4.3	2.8	/	/
COc1ccc(S(=O)(=O)N(C)CC(=O)Nc2ccccc2OC)cc1	0.0	5.7	1.1	23.4*	5.0	-0.2
Cc1ccc(NC(=O)COC(=O)c2c(C)nn(-c3ccccc3)c2C)cc1	0.1	1.6	4.5	4.2	/	/
CC(=O)C1=C(C)N(Cc2ccccc2)C(=O)N[C@H]1CCc1ccccc1	1.1	5.7	8.5	-2.6	/	/
COc1ccccc1CNC1CCC12CCC(c1ccccc1)CC2 (configuration not stated)	/	4.7	/	-0.9	/	/
CC[C@H](C)/C=C(C)/C=C/C(=O)Cc1cc(O)c(C)c(O)c1C=O	0.2	10.0	-113.9	15.7*	-0.1	4.6
COc1cc(NS(=O)(=O)c2ccc(NC(=S)NC(=O)/C=C/c3ccc(F)cc3)cc2)ncn1	-0.1	2.3	-4.5	18.9*	-5.8	-10.2
CC1(C(=O)NCc2cccc3ccccc23)CCN1C(=O)C1(c2ccccc2)CCCC1 (configuration not stated)	0.0	-1.3	-1.7	6.2	/	/
